ChEMBL document CHEMBL4229410, “Facile construction of fused benzimidazole-isoquinolinones that induce cell-cycle arrest and apoptosis in colorectal cancer cells” (Bioorg Med Chem, 2018)
Active and inactive are the calls of the source. The rule behind the calls is not given here.

Key:
SW-620 [1] = test: Inhibition of colony formation in human SW620 cells assessed as reduction in colony size at 25 to 75 uM treated for 48 hrs followed by compound washout and measured after 14 hrs by crystal violet staining based assay; format: functional, cell-based
SW-620 [2] = test: Upregulation of p21 expression in human SW620 cells after 48 hrs by Western blot analysis; format: functional, cell-based
SW-620 [3] = test: Induction of apoptosis in human SW620 cells assessed as increase in apoptotic bodies after 48 hrs by Hoechst 33342 staining based fluorescence microscopic analysis; format: functional, cell-based
HT-29 [4] = test: Induction of apoptosis in human HT-29 cells assessed as live cells at 25 uM after 48 hrs by Annexin-V-FITC/propidium iodide staining based flow cytometry (reference value: 93.2%); format: functional
HT-29 [5] = test: Induction of apoptosis in human HT-29 cells assessed as late apoptotic cells at 75 uM after 48 hrs by Annexin-V-FITC/propidium iodide staining based flow cytometry (reference value: 4.1%); format: functional
HT-29 [6] = test: Increase in PTEN expression in human HT-29 cells after 48 hrs by Western blot analysis; format: functional, cell-based
Outline: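 HT29 or SW620 cells were treated at 0, 25, 50 and 75 μM for 48 h and lysed in RIPA with protease and phosphatase inhibitors. Protein was quantified by BCA. 50 μg lysate was run on 8–15% SDS-PAGE and transferred to PVDF. Blocking was 5% BSA/TBST for 2 h; primary antibodies were applied overnight at 4 °C, then HRP secondary 1 h at room temperature.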

HT-29 [7] = test: Inhibition of PI3K/AKT signaling pathway in human HT-29 cells assessed as reduction in mTOR phosphorylation up to 75 uM after 48 hrs by Western blot analysis; format: cell-based
HT-29 [8] = test: Inhibition of PI3K in human HT-29 cells assessed as reduction in AKT phosphorylation at T308 residue up to 75 uM after 48 hrs by Western blot analysis; format: cell-based
[9] = molecular target: Serine/threonine-protein kinase mTOR (Homo sapiens) (UniProt P42345); test: Inhibition of mTOR in human SW620 cells assessed as reduction in 4EBP1 phosphorylation up to 75 uM after 48 hrs by Western blot analysis; format: cell-based
[10] = tested on: Tyrosine-protein kinase ABL1 (Homo sapiens), P00519 [E255K]; test: Inhibition of human phosphorylated ABL1 E255K mutant (S229 to K512 residues) expressed in mammalian expression system assessed as residual activity at 5 uM by KINOMEscan assay relative to control
[11] = molecular target: Tyrosine-protein kinase ABL1 (Homo sapiens, UniProt P00519); test: Inhibition of human phosphorylated ABL1 (S229 to K512 residues) expressed in mammalian expression system assessed as residual activity at 5 uM by KINOMEscan assay relative to control
[12] = molecular target: Cyclin-dependent kinase 19 (Homo sapiens, UniProt Q9BWU1); test: Inhibition of human CDK11 (M1 to N360 residues) expressed in bacterial expression system assessed as residual activity at 5 uM by KINOMEscan assay relative to control
[13] = molecular target: Cyclin-dependent kinase 9 (Homo sapiens, UniProt P50750); test: Inhibition of full length human CDK9 (M1 to F372 residues) expressed in bacterial expression system assessed as residual activity at 5 uM by KINOMEscan assay relative to control
Focal adhesion kinase 1 [14] = molecular target: T1, Focal adhesion kinase 1 (Homo sapiens, UniProt Q05397); test: Inhibition of human FAK (D402 to R696 residues) expressed in bacterial expression system assessed as residual activity at 5 uM by KINOMEscan assay relative to control
Target sequence in this assay (Q05397 2-1052 limits assumed): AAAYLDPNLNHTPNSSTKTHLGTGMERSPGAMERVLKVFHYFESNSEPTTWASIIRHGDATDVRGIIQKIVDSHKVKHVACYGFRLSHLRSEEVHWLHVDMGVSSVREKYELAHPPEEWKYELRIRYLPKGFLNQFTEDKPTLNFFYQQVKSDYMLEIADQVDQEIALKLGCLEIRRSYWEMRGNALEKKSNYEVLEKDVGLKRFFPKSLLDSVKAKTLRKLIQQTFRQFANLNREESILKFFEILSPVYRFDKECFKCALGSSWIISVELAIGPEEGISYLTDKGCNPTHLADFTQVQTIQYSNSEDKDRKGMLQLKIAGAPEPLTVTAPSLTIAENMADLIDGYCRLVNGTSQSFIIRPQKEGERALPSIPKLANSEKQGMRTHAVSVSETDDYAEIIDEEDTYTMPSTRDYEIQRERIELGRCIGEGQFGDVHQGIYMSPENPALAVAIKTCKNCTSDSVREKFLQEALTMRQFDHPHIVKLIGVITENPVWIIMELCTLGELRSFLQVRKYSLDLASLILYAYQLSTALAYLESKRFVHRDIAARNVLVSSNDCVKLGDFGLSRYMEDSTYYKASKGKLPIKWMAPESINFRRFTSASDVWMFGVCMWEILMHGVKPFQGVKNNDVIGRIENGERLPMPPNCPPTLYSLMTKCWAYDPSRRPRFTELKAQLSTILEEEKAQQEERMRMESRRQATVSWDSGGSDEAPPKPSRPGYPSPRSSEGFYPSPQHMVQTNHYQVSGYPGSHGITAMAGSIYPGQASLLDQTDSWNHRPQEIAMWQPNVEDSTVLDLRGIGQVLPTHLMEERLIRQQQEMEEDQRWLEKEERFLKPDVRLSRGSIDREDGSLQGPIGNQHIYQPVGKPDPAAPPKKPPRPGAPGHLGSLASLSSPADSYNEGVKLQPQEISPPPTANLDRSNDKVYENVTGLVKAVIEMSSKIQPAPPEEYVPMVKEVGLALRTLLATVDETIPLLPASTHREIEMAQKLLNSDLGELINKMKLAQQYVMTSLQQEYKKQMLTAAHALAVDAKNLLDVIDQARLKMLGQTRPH

[15] = molecular target: Inhibitor of nuclear factor kappa-B kinase subunit alpha (Homo sapiens) (UniProt O15111); test: Inhibition of full length human IKKalpha (M1 to E745 residues) expressed in mammalian expression system assessed as residual activity at 5 uM by KINOMEscan assay relative to control
[16] = tested on: Mast/stem cell growth factor receptor Kit (Homo sapiens), P10721 [D816V]; test: Inhibition of human KIT (I571 to D952 residues) D816V mutant expressed in bacterial expression system assessed as residual activity at 5 uM by KINOMEscan assay relative to control
[17] = molecular target: MAP/microtubule affinity-regulating kinase 3 (Homo sapiens, UniProt P27448); test: Inhibition of full length human MARK3 (M1 to L729 residues) expressed in bacterial expression system assessed as residual activity at 5 uM by KINOMEscan assay relative to control
[18] = molecular target: Mitogen-activated protein kinase kinase kinase 9 (Homo sapiens, UniProt P80192); test: Inhibition of human MLK1 (V88 to W426 residues) expressed in bacterial expression system assessed as residual activity at 5 uM by KINOMEscan assay relative to control
[19] = molecular target: Mitogen-activated protein kinase 14 (Homo sapiens, UniProt Q16539); test: Inhibition of full length human p38alpha (M1 to S360 residues) expressed in bacterial expression system assessed as residual activity at 5 uM by KINOMEscan assay relative to control
[20] = molecular target: Serine/threonine-protein kinase RIO2 (Homo sapiens, UniProt Q9BVS4); test: Inhibition of human RIOK2 (M1 to D313 residues) expressed in mammalian expression system assessed as residual activity at 5 uM by KINOMEscan assay relative to control
[21] = molecular target: Tyrosine-protein kinase ABL1 (Homo sapiens, UniProt P00519, T315I); test: Binding affinity to human phosphorylated ABL1 T315I mutant (S229 to K512 residues) expressed in mammalian expression system by KINOMEscan assay
[22] = molecular target: ALK tyrosine kinase receptor (Homo sapiens, UniProt Q9UM73); test: Binding affinity to human ALK (I1088 to E1409 residues) expressed in mammalian expression system by KINOMEscan assay
Aurora kinase B = Aurora kinase B (Homo sapiens, UniProt Q96GD4); test: Binding affinity to human AURKB (D25 to A303 residues) expressed in mammalian expression system by KINOMEscan assay
Focal adhesion kinase 1 [23] = molecular target: T1, Focal adhesion kinase 1; test: Binding affinity to human FAK (D402 to R696 residues) expressed in bacterial expression system by KINOMEscan assay
Target sequence in this assay (Q05397 whole entry, the tested form may be a part): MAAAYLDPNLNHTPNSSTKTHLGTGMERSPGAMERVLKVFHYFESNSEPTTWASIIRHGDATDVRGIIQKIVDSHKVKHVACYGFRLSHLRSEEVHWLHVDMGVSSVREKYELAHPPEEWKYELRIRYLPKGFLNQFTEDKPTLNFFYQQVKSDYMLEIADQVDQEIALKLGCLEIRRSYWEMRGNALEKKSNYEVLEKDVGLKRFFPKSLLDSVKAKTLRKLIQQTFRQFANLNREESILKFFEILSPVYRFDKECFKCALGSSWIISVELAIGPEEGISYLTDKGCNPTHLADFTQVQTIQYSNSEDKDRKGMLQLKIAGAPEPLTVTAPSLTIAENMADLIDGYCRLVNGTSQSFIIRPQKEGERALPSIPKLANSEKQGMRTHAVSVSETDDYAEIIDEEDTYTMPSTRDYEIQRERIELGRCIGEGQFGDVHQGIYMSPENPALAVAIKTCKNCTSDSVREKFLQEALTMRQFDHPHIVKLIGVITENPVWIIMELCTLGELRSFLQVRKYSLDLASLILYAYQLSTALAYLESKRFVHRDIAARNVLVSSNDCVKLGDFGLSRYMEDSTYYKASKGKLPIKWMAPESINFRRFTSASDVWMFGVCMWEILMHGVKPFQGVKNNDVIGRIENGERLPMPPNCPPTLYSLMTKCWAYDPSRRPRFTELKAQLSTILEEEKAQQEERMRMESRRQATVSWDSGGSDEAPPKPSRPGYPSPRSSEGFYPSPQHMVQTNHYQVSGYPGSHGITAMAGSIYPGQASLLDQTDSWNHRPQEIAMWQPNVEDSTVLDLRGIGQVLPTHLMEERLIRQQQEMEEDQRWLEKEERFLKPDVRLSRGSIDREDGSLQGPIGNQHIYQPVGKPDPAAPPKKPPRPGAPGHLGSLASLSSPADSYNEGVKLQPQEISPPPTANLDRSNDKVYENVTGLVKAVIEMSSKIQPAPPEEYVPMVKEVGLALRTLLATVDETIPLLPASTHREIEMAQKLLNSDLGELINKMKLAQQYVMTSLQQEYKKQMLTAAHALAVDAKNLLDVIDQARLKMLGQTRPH

[24] = molecular target: Glycogen synthase kinase-3 beta (Homo sapiens, UniProt P49841); test: Binding affinity to full length human GSK3B (M1 to T433 residues) expressed in mammalian expression system by KINOMEscan assay
[25] = molecular target: Inhibitor of nuclear factor kappa-B kinase subunit beta (Homo sapiens, UniProt O14920); test: Binding affinity to full length human IKKbeta (M1 to S756 residues) expressed in mammalian expression system by KINOMEscan assay
Insulin receptor = Insulin receptor (Homo sapiens, UniProt P06213); test: Binding affinity to human INSR (P997 to E1318 residues) expressed in mammalian expression system by KINOMEscan assay
[26] = molecular target: Mitogen-activated protein kinase 9 (Homo sapiens, UniProt P45984); test: Binding affinity to full length human JNK2 (M1 to Q382 residues) expressed in mammalian expression system by KINOMEscan assay
[27] = molecular target: MAP kinase-interacting serine/threonine-protein kinase 1 (Homo sapiens, UniProt Q9BUB5); test: Binding affinity to full length human MKNK1 (M1 to L424 residues) expressed in mammalian expression system by KINOMEscan assay

Sequence of Aurora kinase B (Q96GD4 whole entry, the tested form may be a part): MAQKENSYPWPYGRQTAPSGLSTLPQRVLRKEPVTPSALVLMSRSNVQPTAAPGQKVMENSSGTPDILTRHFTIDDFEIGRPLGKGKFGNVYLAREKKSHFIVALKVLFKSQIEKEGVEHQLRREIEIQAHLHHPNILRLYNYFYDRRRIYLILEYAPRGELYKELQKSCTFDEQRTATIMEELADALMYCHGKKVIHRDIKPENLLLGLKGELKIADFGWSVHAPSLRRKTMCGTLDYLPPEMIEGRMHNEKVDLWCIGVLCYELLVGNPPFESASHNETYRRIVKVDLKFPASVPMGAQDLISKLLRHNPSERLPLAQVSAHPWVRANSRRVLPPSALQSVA
Sequence of Mitogen-activated protein kinase 9 (P45984 whole entry, the tested form may be a part): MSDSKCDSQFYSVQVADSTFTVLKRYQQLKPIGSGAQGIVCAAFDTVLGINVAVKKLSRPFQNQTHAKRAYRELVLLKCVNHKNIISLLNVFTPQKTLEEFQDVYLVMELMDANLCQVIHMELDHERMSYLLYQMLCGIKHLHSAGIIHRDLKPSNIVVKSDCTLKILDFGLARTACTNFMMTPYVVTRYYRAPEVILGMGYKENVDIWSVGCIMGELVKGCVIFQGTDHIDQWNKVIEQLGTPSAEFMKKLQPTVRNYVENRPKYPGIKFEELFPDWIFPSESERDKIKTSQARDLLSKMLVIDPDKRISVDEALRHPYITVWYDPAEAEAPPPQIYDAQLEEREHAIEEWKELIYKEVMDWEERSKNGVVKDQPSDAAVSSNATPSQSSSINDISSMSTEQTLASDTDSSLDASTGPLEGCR
Sequence of Cyclin-dependent kinase 9 (P50750 whole entry, the tested form may be a part): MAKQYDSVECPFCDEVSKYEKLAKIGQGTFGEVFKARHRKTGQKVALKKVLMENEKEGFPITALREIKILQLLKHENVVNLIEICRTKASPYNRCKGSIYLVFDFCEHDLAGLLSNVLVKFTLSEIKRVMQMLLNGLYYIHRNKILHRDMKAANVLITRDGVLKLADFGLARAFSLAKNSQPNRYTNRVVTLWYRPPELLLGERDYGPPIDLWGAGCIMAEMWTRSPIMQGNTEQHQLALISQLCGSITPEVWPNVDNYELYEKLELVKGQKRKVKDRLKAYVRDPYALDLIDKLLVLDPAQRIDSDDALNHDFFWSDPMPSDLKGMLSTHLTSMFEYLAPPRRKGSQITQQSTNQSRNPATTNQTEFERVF
Sequence of MAP/microtubule affinity-regulating kinase 3 (P27448 whole entry, looked up, the tested form may be a part): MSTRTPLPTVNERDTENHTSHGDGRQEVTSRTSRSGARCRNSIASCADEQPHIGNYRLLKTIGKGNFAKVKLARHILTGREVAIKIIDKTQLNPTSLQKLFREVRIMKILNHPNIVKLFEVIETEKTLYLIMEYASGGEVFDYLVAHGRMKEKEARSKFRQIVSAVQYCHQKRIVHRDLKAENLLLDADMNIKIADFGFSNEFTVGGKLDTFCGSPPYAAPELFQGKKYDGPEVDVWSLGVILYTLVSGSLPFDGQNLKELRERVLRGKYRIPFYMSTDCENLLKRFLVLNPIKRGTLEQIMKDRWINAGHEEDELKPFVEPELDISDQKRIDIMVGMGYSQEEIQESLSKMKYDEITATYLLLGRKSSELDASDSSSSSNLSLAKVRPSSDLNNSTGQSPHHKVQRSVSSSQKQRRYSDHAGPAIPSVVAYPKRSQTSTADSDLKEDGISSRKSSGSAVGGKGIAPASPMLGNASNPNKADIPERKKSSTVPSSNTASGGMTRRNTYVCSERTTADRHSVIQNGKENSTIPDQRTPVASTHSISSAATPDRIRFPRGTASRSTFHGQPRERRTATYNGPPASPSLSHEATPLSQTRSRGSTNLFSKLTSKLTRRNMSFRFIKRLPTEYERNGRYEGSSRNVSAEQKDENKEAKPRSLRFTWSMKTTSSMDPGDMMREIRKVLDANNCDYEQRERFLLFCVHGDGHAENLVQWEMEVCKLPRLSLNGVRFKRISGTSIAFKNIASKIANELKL
Sequence of Inhibitor of nuclear factor kappa-B kinase subunit alpha (Homo sapiens) (O15111 whole entry, the tested form may be a part): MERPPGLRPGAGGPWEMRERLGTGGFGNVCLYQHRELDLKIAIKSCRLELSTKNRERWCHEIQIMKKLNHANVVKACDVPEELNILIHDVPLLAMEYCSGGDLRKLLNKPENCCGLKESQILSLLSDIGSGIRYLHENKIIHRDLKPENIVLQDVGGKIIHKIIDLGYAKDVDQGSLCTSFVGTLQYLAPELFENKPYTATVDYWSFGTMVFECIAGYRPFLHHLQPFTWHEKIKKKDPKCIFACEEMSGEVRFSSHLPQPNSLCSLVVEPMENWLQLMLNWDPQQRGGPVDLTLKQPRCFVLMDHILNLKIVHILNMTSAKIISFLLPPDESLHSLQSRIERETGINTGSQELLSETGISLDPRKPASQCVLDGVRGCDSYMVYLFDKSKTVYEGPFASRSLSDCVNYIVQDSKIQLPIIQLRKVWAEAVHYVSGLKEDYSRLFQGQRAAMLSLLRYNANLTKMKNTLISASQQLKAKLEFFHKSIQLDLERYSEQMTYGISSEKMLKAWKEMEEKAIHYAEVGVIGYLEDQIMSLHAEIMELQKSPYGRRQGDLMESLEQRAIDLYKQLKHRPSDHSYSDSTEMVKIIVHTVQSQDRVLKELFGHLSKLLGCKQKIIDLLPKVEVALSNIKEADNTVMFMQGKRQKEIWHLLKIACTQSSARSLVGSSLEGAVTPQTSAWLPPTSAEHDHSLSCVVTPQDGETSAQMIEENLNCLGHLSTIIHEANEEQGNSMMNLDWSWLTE

CC(C)CN(C(=O)c1cccnc1)c1c2ccccc2c(=O)n2c1[nH]c1ccccc12 was tested, and the inhibition (SW-620 [1]) was “Active”, the Activity (SW-620 [2]) was “Dose-dependent effect” and the Activity (SW-620 [3]) was “Dose-dependent effect”. The Activity (HT-29 [4]) was 88.4%, the Activity (HT-29 [5]) was 31.1% and the Activity (HT-29 [6]) was “Dose-dependent effect”. For the same compound, the inhibition (HT-29 [7]) was “Active”, the inhibition (HT-29 [8]) was “Active” and the inhibition [9] was “Active”. For the same compound, the Activity [10] was 69%, the Activity [11] was 85% and the Activity [12] was 77%. For the same compound, the Activity [13] was 87%, the Activity (Focal adhesion kinase 1 [14]) was 100% and the Activity [15] was 100%. It also gave an Activity [16] of 100%, an Activity [17] of 94% and an Activity [18] of 84%. For the same compound, the Activity [19] was 100%, the Activity [20] was 87% and the Kd [21] was ≥ 5 µM. The Kd [22] was ≥ 5 µM, the Kd (Aurora kinase B) was ≥ 5 µM and the Kd (Focal adhesion kinase 1 [23]) was ≥ 5 µM. The Kd [24] was ≥ 5 µM, the Kd [25] was ≥ 5 µM and the Kd (Insulin receptor) was ≥ 5 µM. For the same compound, the Kd [26] was ≥ 5 µM and the Kd [27] was ≥ 5 µM.
